This note sets out measurements from ChEMBL document CHEMBL2311400, “Synthesis and biological evaluation of 4-(aminomethyl)-1-hydroxypyrazole analogues of muscimol as γ-aminobutyric acid(a) receptor agonists” (J Med Chem, 2013).

Assay [1] in a line: Displacement of [3H]muscimol from GABAA receptor in rat synaptic membrane after 60 mins by scintillation counting analysis. It is filed as cell membranes. Summed up: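 Membranes from cortex and central hemispheres of male SPRD rat brains, washed repeatedly in 50 mM Tris-HCl pH 7.4. 70–80 μg protein per well incubated with [3H]muscimol. Separated by GF/C filtration with ice-cold buffer washes; bound radioactivity counted by scintillation. Nonspecific binding defined with 1.0 mM GABA.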

The target in assay [2] is T1, Gamma-aminobutyric acid receptor subunit rho-1 (Homo sapiens, UniProt P24046). Put plainly: Agonist activity at human GABAA rho1 receptor expressed in TSA201 cells after 1 min by FLIPR assay. Type of assay: cell-based. The essentials:
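tsA201 cells transfected with 5 μg human ρ1 cDNA, then plated on poly-D-lysine plates for 16–24 h. Loaded with FLIPR membrane potential blue dye in Krebs buffer (pH 7.4), 30 min at 37 °C. Emission at 560 nm (excitation 530 nm) recorded before and up to 1 min after agonist addition. Curves fitted from ΔFU; duplicate, at least three times.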

For assay [3], the target named is T2, GABA-A receptor; alpha-1/beta-2/gamma-2 (Homo sapiens, UniProt P14867+P18507+P47870).
T2 sequence (P14867 whole entry): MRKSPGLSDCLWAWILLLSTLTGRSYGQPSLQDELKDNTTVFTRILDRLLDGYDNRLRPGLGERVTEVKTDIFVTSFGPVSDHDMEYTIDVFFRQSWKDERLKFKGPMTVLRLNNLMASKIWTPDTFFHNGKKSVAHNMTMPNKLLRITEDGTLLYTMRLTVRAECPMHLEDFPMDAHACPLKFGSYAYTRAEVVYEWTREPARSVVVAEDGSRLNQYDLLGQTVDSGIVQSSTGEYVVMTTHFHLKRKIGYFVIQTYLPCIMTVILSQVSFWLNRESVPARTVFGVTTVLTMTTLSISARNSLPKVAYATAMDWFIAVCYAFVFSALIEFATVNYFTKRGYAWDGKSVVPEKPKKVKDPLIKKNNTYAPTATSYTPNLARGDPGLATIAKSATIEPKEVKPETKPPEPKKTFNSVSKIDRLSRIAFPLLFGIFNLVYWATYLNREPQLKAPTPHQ
T2 sequence (P47870 whole entry): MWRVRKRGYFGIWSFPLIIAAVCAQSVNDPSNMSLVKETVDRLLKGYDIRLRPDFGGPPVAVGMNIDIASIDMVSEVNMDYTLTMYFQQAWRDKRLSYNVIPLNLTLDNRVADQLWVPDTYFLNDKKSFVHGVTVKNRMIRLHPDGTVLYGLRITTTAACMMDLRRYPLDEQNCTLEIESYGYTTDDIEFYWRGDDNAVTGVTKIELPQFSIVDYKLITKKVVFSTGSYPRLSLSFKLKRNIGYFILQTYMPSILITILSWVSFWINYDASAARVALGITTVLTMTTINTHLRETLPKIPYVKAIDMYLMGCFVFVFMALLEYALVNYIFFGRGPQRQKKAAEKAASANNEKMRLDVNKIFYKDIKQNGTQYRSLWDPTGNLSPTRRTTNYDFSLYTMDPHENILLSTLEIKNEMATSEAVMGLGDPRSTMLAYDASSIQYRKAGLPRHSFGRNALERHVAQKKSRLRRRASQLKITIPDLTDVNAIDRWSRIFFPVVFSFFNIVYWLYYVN
T2 sequence (P18507 whole entry): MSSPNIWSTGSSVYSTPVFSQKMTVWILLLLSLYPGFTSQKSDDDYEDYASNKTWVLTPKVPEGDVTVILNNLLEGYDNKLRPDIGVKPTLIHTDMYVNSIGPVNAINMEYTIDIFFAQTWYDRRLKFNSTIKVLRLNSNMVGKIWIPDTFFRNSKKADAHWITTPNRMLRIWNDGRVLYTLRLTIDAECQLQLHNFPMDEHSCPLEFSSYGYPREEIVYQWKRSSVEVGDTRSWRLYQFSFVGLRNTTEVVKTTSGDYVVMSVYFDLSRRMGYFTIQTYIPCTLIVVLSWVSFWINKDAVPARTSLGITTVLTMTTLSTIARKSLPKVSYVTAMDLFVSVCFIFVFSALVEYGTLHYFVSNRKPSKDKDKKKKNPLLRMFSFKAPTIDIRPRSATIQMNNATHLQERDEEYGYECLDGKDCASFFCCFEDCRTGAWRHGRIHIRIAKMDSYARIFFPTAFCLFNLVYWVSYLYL
Put plainly: Agonist activity at human GABAA alpha1beta2gamma2S receptor expressed in TSA201 cells after 1 min by FLIPR assay. It is filed as cell-based. Summed up:
(§1)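 tsA201 cells transfected with 1 μg α (1, 2, 3 or 5), 1 μg β2 and 3 μg γ2S cDNA (Polyfect). Cells replated onto poly-D-lysine plates and assayed 16–24 h later. Loaded with FMP blue dye in Krebs buffer pH 7.4 for 30 min at 37 °C.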

For assay [4], the target named is T2, GABA-A receptor; alpha-1/beta-2/gamma-2. Put plainly: Agonist activity at human GABAA alpha1beta2gamma2S receptor expressed in HEK293 cells by patch clamp electrophysiology assay. Type of assay: cell-based. For orientation: In patch-clamp work, channel activity is measured electrically.
In assay [5] the target is T1, Gamma-aminobutyric acid receptor subunit rho-1. Put plainly: Agonist activity at human GABAA rho1 receptor expressed in HEK293 cells at up to 300 uM by patch clamp electrophysiology assay. Type of assay: cell-based.
Assay [6] deals with T3, GABA-A receptor; alpha-1/beta-2/gamma-2 (Homo sapiens) (UniProt P14867+P47870+P18507). The assay is described as follows: Agonist activity at human GABAA alpha1beta2gamma2S receptor expressed in HEK293 cells by patch clamp electrophysiology assay relative to GABA. It is filed as cell-based.
In assay [7] the target is T3, GABA-A receptor; alpha-1/beta-2/gamma-2 (Homo sapiens). The assay is described as follows: Agonist activity at human GABAA alpha1beta2gamma2S receptor expressed in TSA201 cells at 300 to 500 uM after 1 min by FLIPR assay. It is filed as cell-based.
The target of assay [8] is T1, Gamma-aminobutyric acid receptor subunit rho-1. Put plainly: Agonist activity at human GABAA rho1 receptor expressed in TSA201 cells at 300 to 500 uM after 1 min by FLIPR assay. Type of assay: cell-based.
Assay [9] deals with T3, GABA-A receptor; alpha-1/beta-2/gamma-2 (Homo sapiens). Put plainly: Agonist activity at human GABAA alpha1beta2gamma2S receptor expressed in HEK293 cells at up to 300 uM by patch clamp electrophysiology assay. It is filed as cell-based.
In assay [10] the target is T4, GABA A receptor alpha-2/beta-2/gamma-2 (Homo sapiens, UniProt P18507+P47869+P47870).
T4 sequence (P47870 whole entry): T2 sequence (P47870 whole entry)
T4 sequence (P18507 whole entry): T2 sequence (P18507 whole entry)
T4 sequence (P47869 whole entry): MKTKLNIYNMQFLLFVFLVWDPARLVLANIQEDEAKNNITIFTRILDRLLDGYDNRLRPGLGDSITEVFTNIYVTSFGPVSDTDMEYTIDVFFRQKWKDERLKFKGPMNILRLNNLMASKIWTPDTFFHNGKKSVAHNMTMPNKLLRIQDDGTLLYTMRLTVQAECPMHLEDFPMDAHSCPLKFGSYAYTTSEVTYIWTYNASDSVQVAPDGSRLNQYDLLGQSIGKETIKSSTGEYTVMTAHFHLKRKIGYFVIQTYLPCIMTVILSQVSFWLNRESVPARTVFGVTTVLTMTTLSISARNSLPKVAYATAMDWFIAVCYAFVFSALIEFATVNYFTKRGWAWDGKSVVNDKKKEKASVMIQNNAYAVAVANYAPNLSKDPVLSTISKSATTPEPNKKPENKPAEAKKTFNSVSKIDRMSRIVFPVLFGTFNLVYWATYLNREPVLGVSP
The assay is described as follows: Agonist activity at human GABAA alpha2beta2gamma2S receptor expressed in TSA201 cells after 1 min by FLIPR assay. It is filed as cell-based. Summed up:
as §1

Assay [11] concerns the target T5, GABA A receptor alpha-3/beta-2/gamma-2 (Homo sapiens, UniProt P18507+P34903+P47870).
T5 sequence (P47870 whole entry): T2 sequence (P47870 whole entry)
T5 sequence (P18507 whole entry): T2 sequence (P18507 whole entry)
T5 sequence (P34903 whole entry): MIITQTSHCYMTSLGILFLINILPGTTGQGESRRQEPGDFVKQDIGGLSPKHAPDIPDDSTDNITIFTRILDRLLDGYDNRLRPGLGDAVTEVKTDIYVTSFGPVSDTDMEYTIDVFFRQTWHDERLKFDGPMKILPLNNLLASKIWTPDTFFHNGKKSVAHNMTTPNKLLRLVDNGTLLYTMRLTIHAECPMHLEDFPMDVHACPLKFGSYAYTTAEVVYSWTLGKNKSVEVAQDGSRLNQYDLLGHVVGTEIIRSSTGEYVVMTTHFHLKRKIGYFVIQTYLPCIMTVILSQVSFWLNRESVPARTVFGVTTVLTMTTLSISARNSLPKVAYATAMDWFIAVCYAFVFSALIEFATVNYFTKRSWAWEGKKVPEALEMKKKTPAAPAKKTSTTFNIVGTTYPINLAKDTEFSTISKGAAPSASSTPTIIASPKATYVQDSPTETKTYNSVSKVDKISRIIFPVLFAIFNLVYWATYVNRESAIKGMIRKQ
The assay is described as follows: Agonist activity at human GABAA alpha3beta2gamma2S receptor expressed in TSA201 cells after 1 min by FLIPR assay. Type of assay: cell-based. The essentials:
as §1

Assay [12] is described as follows: Agonist activity at human GABAA alpha5beta2gamma2S receptor expressed in TSA201 cells after 1 min by FLIPR assay. It is filed as cell-based. The settings on record: tsA201, 1 min.

Molecules are shown by their SMILES. Active and inactive are the calls of the source. No cut-off for these calls is given here.

T1 sequence (P24046 whole entry): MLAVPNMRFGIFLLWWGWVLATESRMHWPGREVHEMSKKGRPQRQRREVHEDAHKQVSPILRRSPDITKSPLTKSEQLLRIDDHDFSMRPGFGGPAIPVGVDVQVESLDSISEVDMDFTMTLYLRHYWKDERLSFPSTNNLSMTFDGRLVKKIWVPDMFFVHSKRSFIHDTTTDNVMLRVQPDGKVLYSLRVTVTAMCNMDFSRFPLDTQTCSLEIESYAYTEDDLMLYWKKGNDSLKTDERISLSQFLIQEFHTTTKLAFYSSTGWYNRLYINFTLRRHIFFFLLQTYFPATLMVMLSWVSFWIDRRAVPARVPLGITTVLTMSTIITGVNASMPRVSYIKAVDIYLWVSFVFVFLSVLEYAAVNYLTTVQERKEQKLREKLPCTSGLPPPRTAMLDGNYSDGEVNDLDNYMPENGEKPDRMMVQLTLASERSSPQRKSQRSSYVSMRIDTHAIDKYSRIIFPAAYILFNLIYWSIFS

Regarding `Cc1nn(O)c(C)c1CN`, the Ki (usually the equilibrium dissociation constant of an inhibitor or competing ligand from its target) in assay [1] is more than 100 µM.

For the compound `NCc1cn(O)nc1I`, in assay [1], the affinity corresponds to a Ki of 32 µM and the pKi (usually the Ki on a negative log10 scale, so that one unit is a factor of ten) was found to be 4.5. The compound further registered an EC50 in assay [2] of more than 500 µM. This compound also registered an EC50 in assay [3] of more than 500 µM.

Consider `NCc1cnn(O)c1Cl`, for which the EC50 in [4] was more than 30 µM; in assay [2], more than 500 µM; in assay [3], 29 µM. Further, the result in assay [5] was inactive. Besides, the Rmax in [6] is more than 72%. In [1], the Ki turned out to be 0.63 µM. The compound also gave a pKi in [1] of 6.2.

`NCc1cn(O)nc1N` had a Ki in assay [1] of more than 100 µM.

Turning to `NCc1cn(O)nc1-c1ccc(-c2ccccc2)cc1`, the outcome in assay [7] and in [8] was inactive. The compound also yielded an inhibition constant (Ki) in [1] of 13 µM. In assay [1], this compound returned a pKi of 4.89. Also, the EC50 is more than 500 µM in [2] and more than 300 µM in assay [3].

Compound `On1ncc2c1CCNC2` yielded a Ki in assay [1] of more than 100 µM.

Take `Cc1c(CN)cnn1O`: the EC50 in assay [4] was more than 10 µM; in [2], more than 500 µM; in [3] it was more than 500 µM. In [5], the result was inactive. In addition, the Rmax in assay [6] is more than 64%. Moreover, in assay [1], the Ki was determined as 15 µM. The compound also returned a negative logarithm of the Ki (pKi) in assay [1] of 4.82.

On to `Cc1nn(O)cc1CN`, for which, in assay [1], the Ki is 68 µM and the pKi was 4.16.

Consider `On1cc2c(n1)CCNC2`, for which the Ki in assay [1] was more than 100 µM.

In assay [4], `NCc1cnn(O)c1Br` came in with an EC50 of more than 100 µM. Also, in [5], the result was inactive. Moreover, the Rmax in [6] is more than 23%. In [1], this compound displayed an inhibitory constant (Ki) of 2.8 µM and a pKi of 5.56.

`NCc1cn(O)nc1-c1ccccc1` registered a Ki in assay [1] of more than 100 µM. The EC50 in [2] and in assay [3] was more than 500 µM each time.

On to `NCc1cn(O)nc1CCc1ccccc1`, for which the Ki in assay [1] was more than 100 µM.

Take `NCc1cn(O)nc1-c1cccc(-c2ccccc2)c1`: the outcome in assay [7] and in assay [8] was inactive. In assay [1], this compound came in with a Ki of 17 µM. Moreover, the pKi in [1] is listed as 4.81. The EC50 in assay [2] and in assay [3] was more than 500 µM each time.

`NCc1cn(O)nc1Cc1ccccc1` came in with a Ki in [1] of more than 100 µM.

`NCc1cn(O)nc1CCc1ccncc1`: the Ki in assay [1] was more than 100 µM.

In the case of `Cc1c(O)noc1CN`, the outcome in assay [9] was inactive. In addition, the outcome in assay [5] was inactive. In [1], the Ki was 54 µM and the pKi was 4.28.

Consider `NCc1cc(O)no1` [MUSCIMOL], for which the EC50 in [10] was 0.41 µM; in [11], 0.21 µM; in assay [12] (read-out: EC50) it was 0.054 µM; in assay [12] (read-out: pEC50 (converted)), 0.0537 µM; in [2], 0.7 µM; in assay [3], 0.54 µM. The same compound displayed a Ki in assay [1] of 0.007 µM.

Turning to `Oc1noc2c1CCNC2` [GABOXADOL], the Ki in assay [1] is 0.16 µM. The EC50 in assay [3] was determined as 14 µM.

Regarding `CCc1nn(O)cc1CN`, in [1], affinity was put at a Ki of 94 µM and the pKi came out at 4.03. In [2], this compound returned an EC50 of more than 500 µM. Also, the EC50 in assay [3] is more than 500 µM.
